# High-throughput results (PubChem)
# An excerpt weighted towards active compounds, which were near 11% of everything screened.
# M1 antag: blocks the rat M1 muscarinic receptor response to acetylcholine; CHO-M1 cells, Fluo-4 calcium, ACh EC80 antagonist mode; stronger effect = lower value; P08482; 3.4% of 64,000 active; B-score at 10 µM;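 active = calcium fluorescence response, raw or row-and-column corrected B-score, differing from the plate sample mean either way at a set confidence level, mostly lower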
# S1P1 ag pot: agonists and agonism potentiators of human S1P1 receptor | activation, % at 9.5 µM | AID 449 | S1P1 CRE-bla cells, forskolin, beta-lactamase FRET, potentiator mode; S1P1 agonist co-added at EC20, 2 nM; 100% = saturating reference agonist, 0% = basal | 0.57% of 56,000 active | P21453;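 active = activation above a cutoff set at the mean activation of all tested compounds plus 3 SD, cut at about 54% in these data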;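 also: forskolin at 4 µM as EC80 and the EC20 agonist is SEW2871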
# S1P3 ag: S1P3 (human) receptor agonism. 0.1% of 60,000 active. activation, % at 4.5 µM. Q99500. S1P3 NFAT-BLA reporter cells, FRET ratio; relative to 1 µM S1P, basal subtracted;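 active = activation above the screen-wide mean plus 3 SD, cut at about 4.5% in these data, passing the limit was not always enough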
# Target sequence (Q99500 whole entry, looked up): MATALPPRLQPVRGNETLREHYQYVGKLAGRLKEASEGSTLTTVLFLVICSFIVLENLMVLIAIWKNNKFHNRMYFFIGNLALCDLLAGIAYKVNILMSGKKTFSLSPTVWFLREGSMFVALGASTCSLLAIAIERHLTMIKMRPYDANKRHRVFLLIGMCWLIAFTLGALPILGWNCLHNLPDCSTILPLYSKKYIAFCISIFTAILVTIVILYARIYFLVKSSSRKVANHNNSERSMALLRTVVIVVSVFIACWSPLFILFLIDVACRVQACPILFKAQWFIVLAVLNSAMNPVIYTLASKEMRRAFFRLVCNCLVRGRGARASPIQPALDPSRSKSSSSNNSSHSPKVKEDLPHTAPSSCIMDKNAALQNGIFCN
#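 Measure – % activation relative to 1 µM S1P (100%), per plate · System – stable CHO line with human S1P3, Gα16, NFAT-BLA reporter · Timing – cells plated overnight, compound 4 h 37 °C, substrate 2 h RT · Technique – fluorescent BLA substrate, ex 405 nm, em 460/535 nm ratio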
# D1 mod: allosterically modulates the human D1 dopamine receptor | HEK293 D1, CRE-luciferase, dopamine EC30 potentiation; actives deviate in either direction | B-score at 10 µM | AID 641 | P21728 | 5.9% of 58,000 active;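 active = luminescence count or its row- and column-corrected plate score outside the 99.7% band of the plate's sample wells, on either side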
# TNAP act mid DEA: activators of human TNAP at intermediate phosphate acceptor | purified TNAP, CDP-star luminescence, 100 mM DEA, 30 min; stronger effect = higher value; scale: 0 levamisole-inhibited, 1 vehicle-only enzyme | AID 813 | 64,000 tested, under 10 active | activation factor at 20 µM | P05186;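 active = activation factor of at least 2 at 20 µM, relative to controls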
# M1 agonist: activates the M1 muscarinic receptor | 3% of 64,000 active | AID 626 | B-score at 10 µM | CHO-M1 cells, Fluo-4 calcium fluorescence, agonist mode; stronger effect = higher value;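 active = fluorescence rise, raw or as B-score row- and column-corrected plate score, outside the 99.7% band of its plate's samples, either direction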
# M1 agonist conf: rat M1 muscarinic agonism, confirmation; shares compounds with M1 agonist; CHO-M1 cells, Fluo-4 calcium fluorescence, agonist mode; actives lie on both sides; fluorescence change (max-min) at 10 µM; 19% of 1,700 active; AID 1488;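 active = fluorescence change differs from the solvent-only DMSO control mean at a set confidence level in both duplicate runs; inconclusive = differs from solvent-only control mean in just one of two runs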;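 also: an EC20 dose of acetylcholine follows compound addition during the same imaging run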
# M4 ag counter: rat M4 muscarinic agonism, M1 counter-screen; shares compounds with M1 agonist; CHO M4/Gqi5 cells, Fluo-4 calcium fluorescence, agonist mode; actives lie on both sides; fluorescence change (max-min) at 10 µM; 9% of 1,700 active; AID 1741;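 active = fluorescence change differing from the plate's solvent-only control wells at 99.7% confidence in both duplicates, whether higher or lower; inconclusive = differs from solvent controls in only one of two duplicates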
# A number is an active result; . = inactive; ? = inconclusive; / = not tested or not shown.
SMILES,M1 antag,S1P1 ag pot,S1P3 ag,D1 mod,TNAP act mid DEA,M1 agonist,M1 agonist conf,M4 ag counter
CCc1ccc(NC(=O)C2CC=CCC2C(=O)O)cc1 (stereo not given),.,/,/,.,.,.,/,/
Cc1ccc(S(=O)(=O)N2CCN(C(=O)CN3CCOCC3)C2)cc1,.,.,.,/,.,.,/,/
CCOc1ccc2nc(N3CCC(C(=O)N4CCN(C(=O)c5ccco5)CC4)CC3)sc2c1,.,.,.,.,.,2.8,?,.
O=C(O)Cn1c(SC2CCCCC2)nc2ccccc21,.,.,.,.,.,.,/,/
C=CCn1c(=O)/c(=C/c2ccc(C)o2)s/c1=C(/C#N)C(=O)c1ccccc1,.,.,.,.,.,12,86,275
COc1ccccc1NC(=O)CN1CCCCC1,.,.,.,.,.,.,/,/
COc1ccccc1CNC(=O)CN(c1ccc(C)cc1)S(=O)(=O)c1c(C)n[nH]c1C,.,.,.,.,.,.,/,/
C=C(C)Cn1c(SCCCO)nc2c1c(=O)[nH]c(=O)n2C,.,.,.,.,.,.,/,/
O=S(=O)(NCCc1ccccc1F)c1cccc(S(=O)(=O)N2CCOCC2)c1,.,/,/,.,.,.,/,/
CCOC(=O)C1CCCN(Cc2cc(Br)c(OC)cc2OC)C1 (stereo not given),.,/,.,.,.,7.9,.,?
O=C(CSC1=NCCS1)Nc1ccnc2ccccc12,.,109,.,.,.,4.2,.,?
COc1ccc(NC(=O)c2cc(-c3ccccc3OC)on2)cc1,.,.,.,.,.,.,/,/
COc1cccc(-n2c(SCC(=O)N3CCCC3)nc3c([nH]c4ccccc43)c2=O)c1,.,.,.,.,.,.,/,/
O=C(Cc1ccccc1)Nc1cccc(-c2nnc(-c3ccco3)o2)c1,.,.,.,/,.,5.23,.,.
NC1=CC(=O)c2cccc3cccc1c23,.,.,.,.,.,53,371,440
COc1ccc(NC(=O)c2[nH]c(C)c(C(C)=O)c2C)cc1Cl,-3.05,/,/,/,.,5.5,.,.
Cc1cc(C)cc(OCC(=O)Nc2cccc(-c3nc4ncccc4o3)c2)c1,.,.,.,.,.,6.75,.,.
COc1ccc(CCNC(=O)CN2C(=O)C3(OCCCO3)c3ccccc32)cc1OC,.,.,.,.,.,.,/,/
COc1ccc(OC)c(S(=O)(=O)N(C)CC(=O)O)c1,.,.,.,/,.,.,/,/
Cc1ccc(-c2cn3nc(C)c(C)nc3n2)cc1,.,.,.,-8.46,.,10.9,103,.
O=C(Nc1cccc(-c2nc3ncccc3o2)c1)c1cc2ccccc2o1,.,.,.,.,/,6.01,.,?
COc1ccc(OCCSc2nnc(-c3ccoc3C)n2C)cc1,.,.,.,.,.,.,/,/
COc1ccccc1N1CCN(c2ncnc3nc[nH]c23)CC1,.,.,.,.,.,2.95,?,.
Cc1ccc(S(=O)(=O)CC(=O)N(C)C)cc1,.,/,/,.,.,.,/,/
CC1(C)C=Cc2c(c3ccccc3[nH]c2=O)O1,.,.,.,.,.,.,/,/
CC(=O)Nc1cccc(NC(=O)C2CC(=O)N(c3ccc(C)cc3)C2)c1 (stereo not given),.,.,.,.,.,3.12,.,.
CN1/C(=N\O)c2cccc3cccc1c23,.,.,.,.,.,6.9,.,.
COc1cc(OC)cc(C(=O)NCC(=O)N2CCC(C)CC2)c1,.,.,.,.,.,.,/,/
